These results are taken from ChEMBL document CHEMBL1140903, “Reactions of functionalized sulfonamides: application to lowering the lipophilicity of cytosolic phospholipase A2alpha inhibitors” (J Med Chem, 2009).

The term IC50 denotes the point on the concentration scale where inhibition reaches its midpoint.

Test [1] deals with Blood. Kind of test: Inhibition of A23187-induced TBX2 release in Sprague-Dawley rat whole blood. In kind it is functional, tissue-based. An outline of the steps: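 Rat whole blood is stimulated with calcium ionophore A23187, and thromboxane B2 is the read-out (cPLA2α- and COX-1-dependent). IC50 is taken from at least two runs, each run the mean of triplicate assays.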
The target of test [2] is T1, Cytosolic phospholipase A2 (Homo sapiens, UniProt P47712).
T1 sequence (P47712 whole entry): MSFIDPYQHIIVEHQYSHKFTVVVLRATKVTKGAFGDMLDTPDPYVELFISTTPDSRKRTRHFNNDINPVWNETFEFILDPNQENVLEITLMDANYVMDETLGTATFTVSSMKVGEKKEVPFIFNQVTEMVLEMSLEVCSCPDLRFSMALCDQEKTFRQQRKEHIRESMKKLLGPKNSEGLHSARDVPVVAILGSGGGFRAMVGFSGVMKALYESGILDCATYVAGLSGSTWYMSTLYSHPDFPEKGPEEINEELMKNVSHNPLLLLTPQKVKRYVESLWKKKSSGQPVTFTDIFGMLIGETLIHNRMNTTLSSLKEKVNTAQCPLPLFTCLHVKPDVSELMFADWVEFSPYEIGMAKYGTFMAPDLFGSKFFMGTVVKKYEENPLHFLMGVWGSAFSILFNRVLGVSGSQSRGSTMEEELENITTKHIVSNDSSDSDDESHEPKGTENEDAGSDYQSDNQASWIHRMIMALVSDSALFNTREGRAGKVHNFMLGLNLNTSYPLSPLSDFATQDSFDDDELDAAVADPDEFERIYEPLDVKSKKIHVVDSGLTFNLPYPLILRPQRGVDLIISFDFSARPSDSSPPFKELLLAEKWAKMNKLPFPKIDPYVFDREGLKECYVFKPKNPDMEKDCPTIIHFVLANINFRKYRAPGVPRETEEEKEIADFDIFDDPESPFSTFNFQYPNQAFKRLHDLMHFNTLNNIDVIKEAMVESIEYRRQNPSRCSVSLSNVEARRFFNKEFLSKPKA
Put plainly: Inhibition of human cytosolic PLA2alpha by GLU micelle assay. An outline of the steps:
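Purified human cPLA2α with the substrate 7-hydroxycoumarinyl-γ-linolenate (GLU), presented in micelles containing a high concentration of detergent and lipid. IC50 is taken from at least two runs, each run the mean of duplicate assays.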

Regarding `O=C(O)c1ccc(OCCc2c(CCNS(=O)(=O)Cc3ccc(Cl)c(Cl)c3)n(C(c3ccccc3)c3ccccc3)c3ccc(Cl)cc23)cc1` [ECOPLADIB], the IC50 in test [1] amounted to 110 nM. For `Cc1ccn(CCS(=O)(=O)NCCc2c(CCOc3ccc(C(=O)O)cc3)c3cc(Cl)ccc3n2C(c2ccccc2)c2ccccc2)n1`, the IC50 in test [1] was determined as 200 nM; in test [2], 510 nM.

Consider `CC(=O)N1CCN(Cc2ccccc2CS(=O)(=O)NCCc2c(CCCc3ccc(C(=O)O)cc3)c3cc(Cl)ccc3n2C(c2ccccc2)c2ccccc2)CC1`, for which the figures for the IC50 in test [1] and in test [2] were 34 nM and 6 nM, respectively. Regarding `O=C(O)c1ccc(OCCc2c(CCNS(=O)(=O)CCn3cccn3)n(C(c3ccccc3)c3ccccc3)c3ccc(Cl)cc23)cc1`, the midpoint of inhibition in test [1], the IC50, lay at 540 nM. `Cc1cccc(C)c1SCS(=O)(=O)NCCc1c(CCOc2ccc(C(=O)O)cc2)c2cc(Cl)ccc2n1C(c1ccccc1)c1ccccc1`: the IC50 amounted to 300 nM in test [1] and 330 nM in test [2]. On to `CC(=O)N1C(C)CN(CCS(=O)(=O)NCCc2c(CCOc3ccc(C(=O)O)cc3)c3cc(Cl)ccc3n2C(c2ccccc2)c2ccccc2)CC1C` (stereo not drawn), for which the IC50 came to 1200 nM in test [1] and 270 nM in test [2]. The corresponding values for `O=Cc1ccccc1CS(=O)(=O)NCCc1c(CCCc2ccc(C(=O)O)cc2)c2cc(Cl)ccc2n1C(c1ccccc1)c1ccccc1` are 50 nM and 200 nM.

Take `O=C(O)c1ccc(OCCc2c(CCNS(=O)(=O)CCN3CCSC3)n(C(c3ccccc3)c3ccccc3)c3ccc(Cl)cc23)cc1`: the IC50 in test [1] amounted to 320 nM. On to `O=C(O)c1ccc(OCCc2c(CCNS(=O)(=O)CCn3ccnn3)n(C(c3ccccc3)c3ccccc3)c3ccc(Cl)cc23)cc1`, for which the IC50 in test [1] was 200 nM; in test [2], 500 nM. For the compound `O=C(O)c1ccc(OCCc2c(CCNS(=O)(=O)CCN3CCNC3=S)n(C(c3ccccc3)c3ccccc3)c3ccc(Cl)cc23)cc1`, the IC50 in test [1] was 5000 nM; in test [2] it was 750 nM.

On to `CC1C(=O)NCCN1CCS(=O)(=O)NCCc1c(CCOc2ccc(C(=O)O)cc2)c2cc(Cl)ccc2n1C(c1ccccc1)c1ccccc1` (stereo not drawn), for which it took 480 nM to reach half-maximal inhibition in test [1] (IC50). Compound `O=C(O)c1ccc(CCCc2c(CCNS(=O)(=O)Cc3ccccc3CN3CCOCC3)n(C(c3ccccc3)c3ccccc3)c3ccc(Cl)cc23)cc1` returned an IC50 in test [1] of 20 nM. As to `Cc1cnn(CCS(=O)(=O)NCCc2c(CCOc3ccc(C(=O)O)cc3)c3cc(Cl)ccc3n2C(c2ccccc2)c2ccccc2)c1`, the 50% inhibitory concentration (IC50) came to 280 nM in test [1] and 760 nM in test [2]. Consider `CC1CN(CCS(=O)(=O)NCCc2c(CCOc3ccc(C(=O)O)cc3)c3cc(Cl)ccc3n2C(c2ccccc2)c2ccccc2)CC(C)N1` (stereo not drawn), for which, in test [1], the concentration for half-maximal inhibition (IC50) was more than 10000 nM. In the case of `CC1CCCN(CCS(=O)(=O)NCCc2c(CCOc3ccc(C(=O)O)cc3)c3cc(Cl)ccc3n2C(c2ccccc2)c2ccccc2)C1` (stereo not drawn), the IC50 in test [1] stood at 200 nM; in test [2], 350 nM. For `O=C(O)c1ccc(OCCc2c(CCNS(=O)(=O)CCN3CCOCC3)n(C(c3ccccc3)c3ccccc3)c3ccc(Cl)cc23)cc1`, the IC50 in test [1] was determined as 530 nM; in test [2] it was 390 nM. Take `O=C(O)c1ccc(OCCc2c(CCNS(=O)(=O)CSc3ccc(F)c(Cl)c3)n(C(c3ccccc3)c3ccccc3)c3ccc(Cl)cc23)cc1`: the IC50 in test [1] is 70 nM; in test [2] it was 170 nM.

In the case of `COC[C@@H]1CCCN1CCS(=O)(=O)NCCc1c(CCOc2ccc(C(=O)O)cc2)c2cc(Cl)ccc2n1C(c1ccccc1)c1ccccc1`, the IC50 came to 330 nM in test [1] and 250 nM in test [2]. On to `CCN(CC)Cc1ccccc1CS(=O)(=O)NCCc1c(CCCc2ccc(C(=O)O)cc2)c2cc(Cl)ccc2n1C(c1ccccc1)c1ccccc1`, for which the IC50 came to 37 nM in test [1] and 30 nM in test [2]. The compound `O=C(O)c1ccc(OCCc2c(CCNS(=O)(=O)Cc3ccccc3)n(C(c3ccccc3)c3ccccc3)c3ccc(Cl)cc23)cc1` had an IC50 in test [1] of 120 nM. For `CC1CCCC(C)N1CCS(=O)(=O)NCCc1c(CCCc2ccc(C(=O)O)cc2)c2cc(Cl)ccc2n1C(c1ccccc1)c1ccccc1` (stereo not drawn), the 50% inhibitory concentration (IC50) in test [1] turned out to be 50 nM. As to `O=C(O)c1ccc(OCCc2c(CCNS(=O)(=O)CCN3CCC(O)CC3)n(C(c3ccccc3)c3ccccc3)c3ccc(Cl)cc23)cc1`, the IC50 in test [1] amounted to 1300 nM; in test [2], 350 nM.

`O=C(O)c1ccc(OCCc2c(CCNS(=O)(=O)CSc3ccc(Cl)cc3Cl)n(C(c3ccccc3)c3ccccc3)c3ccc(Cl)cc23)cc1`: the IC50 in test [1] was found to be 80 nM; in test [2] it was 300 nM.

Regarding `O=C(O)c1ccc(CCCc2c(CCNS(=O)(=O)Cc3ccccc3CO)n(C(c3ccccc3)c3ccccc3)c3ccc(Cl)cc23)cc1`, 28 nM corresponded to half-maximal inhibition in test [1] (IC50). As for `O=C(O)c1ccc(OCCc2c(CCNS(=O)(=O)CCc3ccccc3)n(C(c3ccccc3)c3ccccc3)c3ccc(Cl)cc23)cc1`, the values for the half-inhibitory concentration (IC50) in test [1] and in test [2] were 630 nM and 500 nM, respectively.

With `O=C(O)c1ccc(OCCc2c(CCNS(=O)(=O)CSc3cc(Cl)cc(Cl)c3)n(C(c3ccccc3)c3ccccc3)c3ccc(Cl)cc23)cc1`, the 50% inhibitory concentration (IC50) in test [1] was found to be 140 nM; in test [2] it was 200 nM.

`O=C(O)c1ccc(OCCc2c(CCNS(=O)(=O)CCn3ccnc3)n(C(c3ccccc3)c3ccccc3)c3ccc(Cl)cc23)cc1` had a half-inhibitory concentration (IC50) in test [1] of 5800 nM. As for `COc1ccc(OC)c(SCS(=O)(=O)NCCc2c(CCOc3ccc(C(=O)O)cc3)c3cc(Cl)ccc3n2C(c2ccccc2)c2ccccc2)c1`, the 50% inhibitory concentration (IC50) came to 240 nM in test [1] and 330 nM in test [2].

With `O=C(O)c1ccc(OCCc2c(CCNS(=O)(=O)CSc3c(Cl)cccc3Cl)n(C(c3ccccc3)c3ccccc3)c3ccc(Cl)cc23)cc1`, the IC50 in test [1] is 160 nM; in test [2], 600 nM. Regarding `O=C(O)c1ccc(OCCc2c(CCNS(=O)(=O)CCn3cncn3)n(C(c3ccccc3)c3ccccc3)c3ccc(Cl)cc23)cc1`, the IC50 is 1500 nM in test [1] and 410 nM in test [2]. In the case of `C[C@@H]1COC[C@H](C)N1CCS(=O)(=O)NCCc1c(CCOc2ccc(C(=O)O)cc2)c2cc(Cl)ccc2n1C(c1ccccc1)c1ccccc1`, the IC50 in test [1] was found to be 340 nM; in test [2] it was 450 nM. Turning to `CN1CCN(Cc2ccccc2CS(=O)(=O)NCCc2c(CCCc3ccc(C(=O)O)cc3)c3cc(Cl)ccc3n2C(c2ccccc2)c2ccccc2)CC1`, the IC50 in test [1] was 80 nM; in test [2], 20 nM. With `Cc1ccccc1SCS(=O)(=O)NCCc1c(CCOc2ccc(C(=O)O)cc2)c2cc(Cl)ccc2n1C(c1ccccc1)c1ccccc1`, the 50% inhibitory concentration (IC50) in test [1] is 80 nM; in test [2], 150 nM. As to `CC1CCCN1CCS(=O)(=O)NCCc1c(CCOc2ccc(C(=O)O)cc2)c2cc(Cl)ccc2n1C(c1ccccc1)c1ccccc1` (stereo not drawn), the IC50 in test [1] came to 77 nM; in test [2] it was 220 nM. On to `COc1ccccc1S(=O)(=O)NCCc1c(CCCc2ccc(C(=O)O)cc2)c2cc(Cl)ccc2n1C(c1ccccc1)c1ccccc1`, for which the IC50 amounted to 200 nM in test [1] and 100 nM in test [2]. Regarding `CC1CCN(CCS(=O)(=O)NCCc2c(CCOc3ccc(C(=O)O)cc3)c3cc(Cl)ccc3n2C(c2ccccc2)c2ccccc2)CC1`, the IC50 in test [1] stood at 200 nM; in test [2], 220 nM. `O=C(O)c1ccc(OCCc2c(CCNS(=O)(=O)CCN3CCC(O)C3)n(C(c3ccccc3)c3ccccc3)c3ccc(Cl)cc23)cc1` (stereo not drawn): the IC50 in test [1] was 310 nM; in test [2], 700 nM. For `Cc1cc(C)n(CCS(=O)(=O)NCCc2c(CCCc3ccc(C(=O)O)cc3)c3cc(Cl)ccc3n2C(c2ccccc2)c2ccccc2)n1`, the IC50 in test [1] was 110 nM; in test [2], 300 nM.

As for `CC(=O)N1CCN(CCS(=O)(=O)NCCc2c(CCOc3ccc(C(=O)O)cc3)c3cc(Cl)ccc3n2C(c2ccccc2)c2ccccc2)CC1`, the concentration for half-maximal inhibition (IC50) in test [1] was found to be 240 nM. With `C[C@@H]1CCC[C@H](C)N1CCS(=O)(=O)NCCc1c(CCOc2ccc(C(=O)O)cc2)c2cc(Cl)ccc2n1C(c1ccccc1)c1ccccc1`, the IC50 in test [1] was 100 nM; in test [2], 250 nM. For the compound `Cc1cccc(C)c1CS(=O)(=O)NCCc1c(CCCc2ccc(C(=O)O)cc2)c2cc(Cl)ccc2n1C(c1ccccc1)c1ccccc1`, the IC50 amounted to 30 nM in test [1] and 10 nM in test [2]. Take `O=C(O)c1ccc(OCCc2c(CCNS(=O)(=O)CSc3ccccc3Cl)n(C(c3ccccc3)c3ccccc3)c3ccc(Cl)cc23)cc1`: the 50% inhibitory concentration (IC50) in test [1] was found to be 90 nM; in test [2], 150 nM. With `O=C(O)c1ccc(CCCc2c(CCNS(=O)(=O)Cc3ccccc3CN3CCNCC3)n(C(c3ccccc3)c3ccccc3)c3ccc(Cl)cc23)cc1`, the half-maximal inhibitory concentration (IC50) in test [1] was determined as 170 nM; in test [2], 13 nM. In the case of `O=C(O)c1ccc(OCCc2c(CCNS(=O)(=O)CCN3CC4CC3CO4)n(C(c3ccccc3)c3ccccc3)c3ccc(Cl)cc23)cc1` (stereo not drawn), the results for the IC50 in test [1] and in test [2] were 400 nM and 250 nM, respectively. With `CN(C)C1CCN(CCS(=O)(=O)NCCc2c(CCOc3ccc(C(=O)O)cc3)c3cc(Cl)ccc3n2C(c2ccccc2)c2ccccc2)C1` (stereo not drawn), the IC50 in test [1] is more than 1250 nM.
